According to ChEMBL document CHEMBL1121598, “Acylthioxanthenes: agents which selectively reduce decerebrate rigidity in the cat” (1980):

Legend:
Assay type in all cases: functional
[1] = system: Felis catus; test: Reduction of the integrated electromyographic response by 50% in cat after intravenous administration
In short: (§1)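 Intercollicular decerebration of cats (midbrain sectioned between colliculi) under halothane, anesthesia then stopped; ≥1 h later, integrated EMG of quadriceps recorded in response to controlled stretches. Drug infused iv in saline in graded doses, stretch response repeated; dose (μmol/kg iv) reducing stretch response by 50% determined.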

[2] = system: Felis catus; test: Dose of compound to reduce the integrated electromyographic response by 50% in cat after peroral administration; Range is 5.5-13.7
[3] = system: Mus musculus; test: Reduction of locomotor activity count to 50% of the control in mouse after oral administration
In short: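 Mouse locomotor activity by Dews method, modified: drug given orally, activity measured for 5 min starting 1 h later. Dose (μmol/kg po) reducing locomotor activity count to 50% of control determined.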

[4] = Ratio of motor activity and activity A
[5] = system: Felis catus; test: Reduction of the integrated electromyographic response by 50% in cat after peroral administration
[6] = system: Felis catus; test: Dose of compound to reduce the integrated electromyographic response by 50% in cat after peroral administration; Range is 5.1-12.5
[7] = system: Felis catus; test: Dose of compound to reduce the integrated electromyographic response by 50% in cat after intravenous administration; value from second experiment.; in short: as §1

SMILES: CC(=O)c1ccc2c(c1)C(CCCN(C)C)c1ccccc1S2 (configuration not stated)
- Activity A [1]: 0.9 µM/kg
- Activity B [2]: 5.5 µM/kg
- Locomotor activity [3]: 57 µM/kg
- Ratio [4]: 63

SMILES: CC(=O)c1ccc2c(c1)C(CC(C)CN(C)C)c1ccccc1S2 (configuration not stated)
- Activity A [1]: 2.08 µM/kg
- Activity B [5]: >13 µM/kg
- Locomotor activity [3]: 377 µM/kg
- Ratio [4]: 181

SMILES: CC(/C=C1/c2ccccc2Sc2ccc(C(=O)C(C)C)cc21)CN(C)C (configuration not stated)
- Activity A [1]: 0.67 µM/kg
- Locomotor activity [3]: 145 µM/kg
- Ratio [4]: 216

SMILES: CCC(=O)c1ccc2c(c1)C(CCCN(C)C)c1cc(Cl)ccc1S2 (configuration not stated)
- Activity A [1]: 6.17 µM/kg
- Locomotor activity [3]: 343 µM/kg
- Ratio [4]: 56

SMILES: CC(=O)c1ccc2c(c1)N(CCCN(C)C)c1ccccc1S2 [ACEPROMAZINE]
- Activity A [1]: 0.03 µM/kg
- Activity B [5]: 1 µM/kg
- Locomotor activity [3]: 11 µM/kg
- Ratio [4]: 393

SMILES: CCCC(=O)c1ccc2c(c1)N(CC(C)CN(C)C)c1ccccc1S2 (configuration not stated)
- Activity A [1]: 0.65 µM/kg
- Activity B [5]: 1.2 µM/kg
- Locomotor activity [3]: 136 µM/kg
- Ratio [4]: 209

SMILES: CC(=O)c1ccc2c(c1)/C(=C\CCN(C)C)c1cc(Cl)ccc1S2 (stereo in doubt; 32) [listing 1 of 2 here]
- Activity A [1]: 0.81 µM/kg
- Locomotor activity [3]: 96 µM/kg

SMILES: CC(=O)c1ccc2c(c1)N(CC(C)CN(C)C)c1cc(Cl)ccc1S2 (configuration not stated)
- Activity A [1]: 0.32 µM/kg
- Activity B [5]: 1 µM/kg
- Locomotor activity [3]: 161 µM/kg
- Ratio [4]: 506

SMILES: CCC(=O)c1ccc2c(c1)/C(=C\C(C)CN(C)C)c1ccccc1S2 (configuration not stated)
- Activity A [1]: 0.52 µM/kg
- Activity B [5]: >5.2 µM/kg
- Locomotor activity [3]: 261 µM/kg
- Ratio [4]: 501

SMILES: CN(C)CC/C=C1/c2ccccc2Sc2ccc(Cl)cc21 [CHLORPROTHIXENE]
- Activity A [1]: 0.39 µM/kg
- Activity B [5]: 2.1 µM/kg
- Locomotor activity [3]: 11 µM/kg
- Ratio [4]: 28

SMILES: CCC(=O)c1ccc2c(c1)/C(=C\CCN(C)C)c1ccccc1S2 (stereo in doubt; 36) [listing 1 of 2 here]
- Ratio [4]: 800

SMILES: CCC(=O)c1ccc2c(c1)/C(=C\CCN(C)C)c1ccccc1S2 (stereo in doubt; 35) [listing 1 of 2 here]
- Activity A [1]: 0.45 µM/kg
- Activity B [5]: 1.9 µM/kg
- Locomotor activity [3]: 339 µM/kg

SMILES: CC(=O)c1ccc2c(c1)/C(=C\CCN(C)C)c1cc(Cl)ccc1S2 (stereo in doubt; 33) [listing 1 of 2 here]
- Activity A [1]: 0.53 µM/kg
- Activity B [5]: >5.4 µM/kg
- Locomotor activity [3]: 89 µM/kg

SMILES: CCC(=O)c1ccc2c(c1)C(O)(CC1CCN(C)CC1)c1ccccc1S2 (configuration not stated)
- Activity A [1]: 19.39 µM/kg
- Locomotor activity [3]: >485 µM/kg
- Ratio [4]: > 25

SMILES: CCC(=O)c1ccc2c(c1)/C(=C\CCN1CCOCC1)c1ccccc1S2
- Activity A [1]: 0.27 µM/kg
- Locomotor activity [3]: 125 µM/kg
- Ratio [4]: 463

SMILES: CCCCC(=O)c1ccc2c(c1)/C(=C\C(C)CN(C)C)c1ccccc1S2 (configuration not stated)
- Activity A [1]: 3.29 µM/kg
- Locomotor activity [3]: 132 µM/kg
- Ratio [4]: 40

SMILES: CC(=O)c1ccc2c(c1)/C(=C\C(C)CN(C)C)c1ccccc1S2 (configuration not stated)
- Activity A [1]: 1.31 µM/kg
- Locomotor activity [3]: 94 µM/kg
- Ratio [4]: 72

SMILES: CN(C)CC/C=C1/c2ccccc2C=Cc2ccc(Cl)cc21
- Activity A [1]: 4.01 µM/kg
- Activity B [5]: >6.1 µM/kg
- Locomotor activity [3]: 103 µM/kg
- Ratio [4]: 26

SMILES: CC(=O)c1ccc2c(c1)/C(=C\CCN(C)C)c1cc(Cl)ccc1S2 (stereo in doubt; 33) [listing 2 of 2 here]
- Ratio [4]: 168

SMILES: CCC(=O)c1ccc2c(c1)C(=C1CCN(C)CC1)c1ccccc1S2
- Activity A [1]: 0.68 µM/kg
- Locomotor activity [3]: 96 µM/kg
- Ratio [4]: 141

SMILES: CCC(=O)c1ccc2c(c1)/C(=C\CCN(C)C)c1ccccc1S2 (stereo in doubt; 36) [listing 2 of 2 here]
- Activity A [1]: 0.15 µM/kg
- Activity B [5]: 1.8 µM/kg
- Locomotor activity [3]: 120 µM/kg

SMILES: CCC(=O)c1ccc2c(c1)/C(=C\CCN1CCN(C)CC1)c1ccccc1S2
- Activity A [1]: 0.67 µM/kg
- Locomotor activity [3]: 42 µM/kg
- Ratio [4]: 43

SMILES: CN(C)CCCN1c2ccccc2Sc2ccc(Cl)cc21 [CHLORPROMAZINE]
- Activity A [1]: 0.25 µM/kg
- Activity B [5]: 2 µM/kg
- Locomotor activity [3]: 39 µM/kg

SMILES: CCC(=O)c1ccc2c(c1)/C(=C\CCN(C)C)c1ccccc1S2 (stereo in doubt; 35) [listing 2 of 2 here]
- Ratio [4]: 753

SMILES: CCC(=O)c1ccc2c(c1)/C(=C\CCN(C)C)c1cc(Cl)ccc1S2
- Activity A [1]: 1.08 µM/kg
- Activity B [5]: >9.6 µM/kg
- Locomotor activity [3]: 695 µM/kg
- Ratio [4]: 644

SMILES: CC(CN1c2ccccc2Sc2ccc(S(=O)(=O)N(C)C)cc21)N(C)C (configuration not stated) [FONAZINE]
- Activity A [1]: 4.67 µM/kg
- Activity B [5]: 8.1 µM/kg
- Locomotor activity [3]: 860 µM/kg
- Ratio [4]: 184

SMILES: CCCC(=O)c1ccc2c(c1)/C(=C\CCN(C)C)c1ccccc1S2
- Activity A [1]: 1.5 µM/kg
- Activity B [6]: 5.1 µM/kg
- Locomotor activity [3]: >501 µM/kg
- Ratio [4]: 334

SMILES: CC(=O)c1ccc2c(c1)/C(=C\CCN(C)C)c1ccccc1S2
- Activity A [1]: 0.54 µM/kg
- Activity B [5]: <5.4 µM/kg
- Locomotor activity [3]: 33 µM/kg
- Ratio [4]: 60

SMILES: CCC(=O)c1ccc2c(c1)/C(=C\C(C)CN(C)C)c1cc(Cl)ccc1S2 (configuration not stated)
- Activity A [1]: 1.3 µM/kg
- Activity B [5]: >9.3 µM/kg
- Locomotor activity [3]: 534 µM/kg
- Ratio [4]: 411

SMILES: CC(=O)c1ccc2c(c1)C(O)(CC(C)CN(C)C)c1ccccc1S2 (configuration not stated)
- Activity A [1]: 3.17 µM/kg
- Activity A [7]: >21.18 µM/kg

SMILES: CCCC(=O)c1ccc2c(c1)/C(=C\C(C)CN(C)C)c1ccccc1S2 (configuration not stated)
- Activity A [1]: 1.22 µM/kg
- Locomotor activity [3]: 195 µM/kg
- Ratio [4]: 160

SMILES: CC(C)C(=O)c1ccc2c(c1)/C(=C\CCN(C)C)c1ccccc1S2
- Activity A [1]: 0.4 µM/kg
- Locomotor activity [3]: 89 µM/kg
- Ratio [4]: 218

SMILES: CCC(=O)c1ccc2c(c1)/C(=C\C(C)CN1CCOCC1)c1ccccc1S2 (configuration not stated)
- Activity A [1]: 6.5 µM/kg
- Locomotor activity [3]: >659 µM/kg
- Ratio [4]: > 101

SMILES: CC(=O)c1ccc2c(c1)/C(=C\C(C)CN(C)C)c1cc(Cl)ccc1S2 (configuration not stated)
- Activity A [1]: 1.19 µM/kg
- Locomotor activity [3]: 192 µM/kg
- Ratio [4]: 161

SMILES: CC(=O)c1ccc2c(c1)/C(=C\CCN(C)C)c1cc(Cl)ccc1S2 (stereo in doubt; 32) [listing 2 of 2 here]
- Ratio [4]: 119

SMILES: CCC(=O)c1ccc2c(c1)/C(=C\C(CC)CN(C)C)c1ccccc1S2 (configuration not stated)
- Activity A [1]: 4.14 µM/kg
- Locomotor activity [3]: 280 µM/kg
- Ratio [4]: 68

SMILES: CCCCC(=O)c1ccc2c(c1)/C(=C\CCN(C)C)c1ccccc1S2
- Activity A [1]: 1.35 µM/kg
